Experimental data from ChEMBL document CHEMBL2010803, “Novel NSAID 1-acyl-4-cycloalkyl/arylsemicarbazides and 1-acyl-5-benzyloxy/hydroxy carbamoylcarbazides as potential anticancer agents and antioxidants” (Eur J Med Chem, 2012).
The source made the active and inactive calls. No cut-off for these calls is given here.

Key:
[1] = system: Respiratory syncytial virus; test: Antiviral activity against RSV infected in human cervix carcinoma cells assessed as inhibition of virus-induced cytopathic effect at 0.32 to 100 uM; assay type: functional, organism-based
How it was run: (§1)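 Confluent cell cultures were infected with 100 CCID50 of virus in the presence of test compound at 100, 40, 8, 1.6 and 0.32 μM. Cytopathic effect was scored once it was complete in untreated infected controls.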

Coxsackievirus B4 [2] = test: Antiviral activity against Coxsackievirus B4 infected in human cervix carcinoma cells assessed as inhibition of virus-induced cytopathic effect at 0.32 to 100 uM; assay type: functional, organism-based; how it was run: as §1
L1210 = test: Cytostatic activity against mouse L1210 cells after 2 days by coulter counter analysis; assay type: functional, cell-based; settings: L1210, 48 h
How it was run: (§2)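 300,000–500,000 cells/ml mixed 1:1 with compound dilutions and incubated at 37 °C for 2 days (L1210) or 3 days (CEM, HeLa). Cell number counted with a Coulter counter; HeLa trypsinized before counting.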

CCRF-CEM = test: Cytostatic activity against human CEM cells after 3 days by coulter counter analysis; assay type: functional, cell-based; settings: 72 h; how it was run: as §2
HeLa = test: Cytostatic activity against human HeLa cells after 3 days by coulter counter analysis; assay type: functional, cell-based; settings: 72 h; how it was run: as §2
HCT-116 = test: Cytostatic activity against human HCT116 cells after 72 hrs by MTT assay; assay type: functional, cell-based; settings: HCT-116, 72 h
How it was run: (§3)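 Monolayers in DMEM with 10% FBS, 2 mM L-glutamine and penicillin/streptomycin, 37 °C, 5% CO2. Seeded at 1–3 × 10^4 cells/ml, then compound added in tenfold dilutions (10⁻⁸–10⁻⁴ M) for 72 h. MTT read at 570 nm; percent growth taken against time-zero and untreated controls. IC50 by linear regression; quadruplicate, at least two experiments.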

MCF7 = test: Cytostatic activity against human MCF7 cells after 72 hrs by MTT assay; assay type: functional, cell-based; settings: MCF7, 72 h; how it was run: as §3
NCI-H460 = test: Cytostatic activity against human NCI-H460 cells after 72 hrs by MTT assay; assay type: functional, cell-based; settings: NCI-H460, 72 h; how it was run: as §3
Human alphaherpesvirus 1 = test: Antiviral activity against HSV1 KOS infected in human lung fibroblast assessed as inhibition of virus-induced cytopathic effect at 0.32 to 100 uM; assay type: functional, organism-based; how it was run: as §1
Human alphaherpesvirus 2 = test: Antiviral activity against HSV2 G infected in human lung fibroblast assessed as inhibition of virus-induced cytopathic effect at 0.32 to 100 uM; assay type: functional, organism-based; settings: strain G; how it was run: as §1
Vaccinia virus = test: Antiviral activity against Vaccinia virus infected in human lung fibroblast assessed as inhibition of virus-induced cytopathic effect at 0.32 to 100 uM; assay type: functional, organism-based; settings: Orthopoxvirus vaccinia
[3] = system: Vesicular stomatitis virus; test: Antiviral activity against VSV infected in human lung fibroblast assessed as inhibition of virus-induced cytopathic effect at 0.32 to 100 uM; assay type: functional, organism-based
Human respirovirus 3 = test: Antiviral activity against Parainfluenza virus 3 infected in african green monkey Vero cells assessed as inhibition of virus-induced cytopathic effect at 0.32 to 100 uM; assay type: functional, organism-based; how it was run: as §1
[4] = system: Mammalian orthoreovirus 1; test: Antiviral activity against Reovirus-1 infected in african green monkey Vero cells assessed as inhibition of virus-induced cytopathic effect at 0.32 to 100 uM; assay type: functional, organism-based; how it was run: as §1
Sindbis virus = test: Antiviral activity against Sindbis virus infected in african green monkey Vero cells assessed as inhibition of virus-induced cytopathic effect at 0.32 to 100 uM; assay type: functional, organism-based; how it was run: as §1
Coxsackievirus B4 [5] = test: Antiviral activity against Coxsackievirus B4 infected in african green monkey Vero cells assessed as inhibition of virus-induced cytopathic effect at 0.32 to 100 uM; assay type: functional, organism-based; how it was run: as §1
Punta Toro virus = test: Antiviral activity against Punta Toro virus infected in african green monkey Vero cells assessed as inhibition of virus-induced cytopathic effect at 0.32 to 100 uM; assay type: functional, organism-based; how it was run: as §1
[6] = system: Vesicular stomatitis virus; test: Antiviral activity against Vesicular stomatitis virus infected in human cervix carcinoma cells assessed as inhibition of virus-induced cytopathic effect at 0.32 to 100 uM; assay type: functional, organism-based
How it was run: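 Confluent human cervix carcinoma (HeLa) cultures received 100 CCID50 of VSV together with the compound at 100, 40, 8, 1.6 or 0.32 μM. Cytopathicity was read at the point of full CPE in infected, untreated control wells.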

Felid alphaherpesvirus 1 = test: Antiviral activity against Feline herpesvirus infected in feline CRFK cells assessed as inhibition of virus-induced cytopathic effect at 0.32 to 100 uM; assay type: functional, organism-based; how it was run: as §1
Feline coronavirus = test: Antiviral activity against Feline coronavirus infected in feline CRFK cells assessed as inhibition of virus-induced cytopathic effect at 0.32 to 100 uM; assay type: functional, organism-based; how it was run: as §1
Influenza A virus [7] = test: Antiviral activity against Influenza A virus H1N1 infected in MDCK cells assessed as inhibition of virus-induced cytopathic effect at 0.32 to 100 uM; assay type: functional, organism-based
How it was run: (§4)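 Confluent MDCK monolayers were infected in the presence of the compound at 100, 40, 8, 1.6 and 0.32 μM. Viral cytopathicity was scored once it was complete in untreated infected control cultures.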

Influenza A virus [8] = test: Antiviral activity against Influenza A virus H3N2 infected in MDCK cells assessed as inhibition of virus-induced cytopathic effect at 0.32 to 100 uM; assay type: functional, organism-based; how it was run: as §4
Influenza B virus = test: Antiviral activity against Influenza B virus infected in MDCK cells assessed as inhibition of virus-induced cytopathic effect at 0.32 to 100 uM; assay type: functional, organism-based; how it was run: as §4
[9] = system: Human immunodeficiency virus 1; test: Antiviral activity against HIV1 3B infected in human CEM cells assessed as inhibition of virus-induced CEM giant cell formation at 0.32 to 100 uM after 4 days; assay type: functional, organism-based; settings: CCRF-CEM
How it was run: (§5)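 CEM cells (~3 × 10^5 cells/cm³) exposed to 100 CCID50/ml of virus and seeded into wells holding compound dilutions. Incubated 4 days at 37 °C, then giant cell formation examined microscopically.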

[10] = system: Human immunodeficiency virus 2; test: Antiviral activity against HIV2 ROD infected in human CEM cells assessed as inhibition of virus-induced CEM giant cell formation at 0.32 to 100 uM after 4 days; assay type: functional, organism-based; settings: ISOLATE ROD, CCRF-CEM; how it was run: as §5
[11] = system: Radical scavenging activity; test: Antioxidant activity assessed as DPPH free radical scavenging activity at 100 uM after 20 mins by spectrophotometric analysis; assay type: functional
How it was run: (§6)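 0.05 mM DPPH in absolute ethanol mixed with an equal volume of compound in DMSO (final 100 μM). Shaken and left 20 or 60 min, then absorbance read at 517 nm and percent activity calculated. Three replicates, averaged.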

[12] = system: Radical scavenging activity; test: Antioxidant activity assessed as DPPH free radical scavenging activity at 100 uM after 60 mins by spectrophotometric analysis; assay type: functional; how it was run: as §6
[13] = Antioxidant activity assessed as inhibition of AAPH-induced linoleic acid lipid peroxidation by measuring conjugated diene hydroperoxide level; assay type: functional; set-up: concentration or dose not given beside the values; settings: dose or concentration not given here
How it was run: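 Linoleic acid sodium salt (10 μL of 16 mM) in 0.05 M phosphate buffer pH 7.4 at 37 °C. Oxidation started under air with 50 μL of 40 mM AAPH. Conjugated diene hydroperoxide formation followed as absorbance rise at 234 nm; control contains the same DMSO level. At least triplicate.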

Glycine max = test: Inhibition of soybean LOX assessed as conversion of sodium linoleate to 13- hydroperoxylinoleic acid at 100 uM

CC(C(=O)NNC(=O)NO)c1cccc(Cc2ccccc2)c1 (configuration not stated)
inhibition [1]: inactive
inhibition (Coxsackievirus B4 [2]): inactive
IC50 (L1210): 113 µM
IC50 (CCRF-CEM): 155 µM
IC50 (HeLa): 176 µM
IC50 (HCT-116): > 100 µM
IC50 (MCF7): > 100 µM
IC50 (NCI-H460): > 100 µM
inhibition (Human alphaherpesvirus 1): inactive
inhibition (Human alphaherpesvirus 2): inactive
inhibition (Vaccinia virus): inactive
inhibition [3]: inactive
inhibition (Human respirovirus 3): inactive
inhibition [4]: inactive
inhibition (Sindbis virus): inactive
inhibition (Coxsackievirus B4 [5]): inactive
inhibition (Punta Toro virus): inactive
inhibition [6]: inactive
inhibition (Felid alphaherpesvirus 1): inactive
inhibition (Feline coronavirus): inactive
inhibition (Influenza A virus [7]): inactive
inhibition (Influenza A virus [8]): inactive
inhibition (Influenza B virus): inactive
inhibition [9]: inactive
inhibition [10]: inactive
Activity [11]: 36%
Activity [12]: 59%
inhibition [13]: 8%
inhibition (Glycine max): 8%

O=C(NNC(=O)n1nnc2ccccc21)NOCc1ccccc1
inhibition [1]: inactive
inhibition (Coxsackievirus B4 [2]): inactive
IC50 (L1210): > 250 µM
IC50 (CCRF-CEM): > 250 µM
IC50 (HeLa): > 250 µM
IC50 (HCT-116): > 100 µM
IC50 (MCF7): > 100 µM
IC50 (NCI-H460): > 100 µM
inhibition (Human alphaherpesvirus 1): inactive
inhibition (Human alphaherpesvirus 2): inactive
inhibition (Vaccinia virus): inactive
inhibition [3]: inactive
inhibition (Human respirovirus 3): inactive
inhibition [4]: inactive
inhibition (Sindbis virus): inactive
inhibition (Coxsackievirus B4 [5]): inactive
inhibition (Punta Toro virus): inactive
inhibition [6]: inactive
inhibition (Felid alphaherpesvirus 1): inactive
inhibition (Feline coronavirus): inactive
inhibition (Influenza A virus [7]): inactive
inhibition (Influenza A virus [8]): inactive
inhibition (Influenza B virus): inactive
inhibition [9]: inactive
inhibition [10]: inactive
Activity [11]: 85%
Activity [12]: 85%
inhibition [13]: 31%
inhibition (Glycine max): inactive

Cc1c(C)c2c(c(C)c1O)CCC(C)(C(=O)O)O2 (configuration not stated)
inhibition [13]: 63%

CC(C(=O)NNC(=O)NC1CCCCC1)c1cccc(Cc2ccccc2)c1 (configuration not stated)
inhibition [1]: inactive
inhibition (Coxsackievirus B4 [2]): inactive
IC50 (CCRF-CEM): 25 µM
IC50 (HeLa): 45 µM
IC50 (HCT-116): 22 µM
IC50 (MCF7): 16 µM
IC50 (NCI-H460): 23 µM
inhibition (Human alphaherpesvirus 1): inactive
inhibition (Human alphaherpesvirus 2): inactive
inhibition (Vaccinia virus): inactive
inhibition [3]: inactive
inhibition (Human respirovirus 3): inactive
inhibition [4]: inactive
inhibition (Sindbis virus): inactive
inhibition (Coxsackievirus B4 [5]): inactive
inhibition (Punta Toro virus): inactive
inhibition [6]: inactive
inhibition (Felid alphaherpesvirus 1): inactive
inhibition (Feline coronavirus): inactive
inhibition (Influenza A virus [7]): inactive
inhibition (Influenza A virus [8]): inactive
inhibition (Influenza B virus): inactive
inhibition [9]: inactive
inhibition [10]: inactive
Activity [11]: 3%
Activity [12]: 10%
inhibition [13]: 31%
inhibition (Glycine max): 10%
